Measured values: ChEMBL document CHEMBL2380254, “Optimization of tocotrienols as antiproliferative and antimigratory leads” (Eur J Med Chem, 2013)

Legend:
UO-31 = assay: Growth inhibition of human UO31 cells assessed as cell growth at 10 uM after 48 hrs by sulforhodamine B assay; assay type: functional; conditions: UO-31, 48 h, read-out: Activity
Method in brief: (§1)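 Single-dose NCI-60 test at 10 µM. Cells were grown in RPMI 1640 with 5% FBS and 2 mM L-glutamine, preincubated 24 h, with T0 plates TCA-fixed. Exposure was 48 h at 37 °C, 5% CO2. Cells were fixed with cold TCA (final 10%, 4 °C, 60 min), stained with SRB and read at 515 nm. Percent growth was taken relative to T0 and untreated control; negative values denote cell kill.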

TK-10 = assay: Growth inhibition of human TK10 cells assessed as cell growth at 10 uM after 48 hrs by sulforhodamine B assay; assay type: functional; conditions: TK-10, 48 h, read-out: Activity; method in brief: as §1
CAKI-1 = assay: Growth inhibition of human CAKI-1 cells assessed as cell growth at 10 uM after 48 hrs by sulforhodamine B assay; assay type: functional; conditions: CAKI-1, 48 h, read-out: Activity
Method in brief: (§2)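 NCI-60 single-dose screen at 10 µM: cells in RPMI 1640 with 5% FBS, preincubated 24 h, then exposed 48 h at 37 °C. TCA fixation (16% final for suspension cells), SRB staining, absorbance 515 nm. Percent growth relative to time-zero and untreated control plates; negative values indicate cell kill.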

A498 = assay: Growth inhibition of human A498 cells assessed as cell growth at 10 uM after 48 hrs by sulforhodamine B assay; assay type: functional; conditions: A498, 48 h, read-out: Activity; method in brief: as §2
OVCAR-8 = assay: Growth inhibition of human OVCAR8 cells assessed as cell growth at 10 uM after 48 hrs by sulforhodamine B assay; assay type: functional; conditions: OVCAR-8, 48 h, read-out: Activity
Method in brief: (§3)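 Single-dose NCI-60 screen: adherent cells in RPMI 1640 with 5% FBS were exposed to 10 µM for 48 h at 37 °C after a 24 h preincubation. They were fixed in situ with cold TCA (10% final), stained with 0.4% SRB in 1% acetic acid, solubilized in 10 mM Tris base, and read at 515 nm. Percent growth was taken relative to time-zero and control plates.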

SK-MEL-5 = assay: Growth inhibition of human SK-MEL-5 cells assessed as cell growth at 10 uM after 48 hrs by sulforhodamine B assay; assay type: functional; conditions: SK-MEL-5, 48 h, read-out: Activity; method in brief: as §3
SNB-75 = assay: Growth inhibition of human SNB75 cells assessed as cell growth at 10 uM after 48 hrs by sulforhodamine B assay; assay type: functional; conditions: SNB-75, 48 h, read-out: Activity; method in brief: as §1
SF-539 = assay: Growth inhibition of human SF539 cells assessed as cell growth at 10 uM after 48 hrs by sulforhodamine B assay; assay type: functional; conditions: SF-539, 48 h, read-out: Activity; method in brief: as §3
HCT-116 = assay: Growth inhibition of human HCT116 cells assessed as cell growth at 10 uM after 48 hrs by sulforhodamine B assay; assay type: functional; conditions: HCT-116, 48 h, read-out: Activity; method in brief: as §2
NCI-H522 = assay: Growth inhibition of human NCI-H522 cells assessed as cell growth at 10 uM after 48 hrs by sulforhodamine B assay; assay type: functional; conditions: NCI-H522, 48 h, read-out: Activity; method in brief: as §3
HOP-92 [1] = assay: Growth inhibition of human HOP92 cells assessed as cell growth at 10 uM after 48 hrs by sulforhodamine B assay; assay type: functional; conditions: HOP-92, 48 h, read-out: Activity; method in brief: as §2
MOLT-4 = assay: Growth inhibition of human MOLT4 cells assessed as cell growth at 10 uM after 48 hrs by sulforhodamine B assay; assay type: functional; conditions: MOLT-4, 48 h, read-out: Activity
Method in brief: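 Single 10 µM dose applied to suspension cells in RPMI 1640 with 5% FBS and 2 mM L-glutamine for 48 h at 37 °C. Settled cells were fixed with 80% TCA (16% final), stained with SRB, and read at 515 nm. Percent growth was calculated against time-zero and untreated control optical densities.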

K562 = assay: Growth inhibition of human K562 cells assessed as cell growth at 10 uM after 48 hrs by sulforhodamine B assay; assay type: functional; conditions: K562, 48 h, read-out: Activity; method in brief: as §2
BT-549 = assay: Growth inhibition of human BT549 cells after 48 hrs by sulforhodamine B assay; assay type: functional; conditions: BT-549, 48 h
Method in brief: (§4)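 NCI-60 screen: cells in RPMI 1640 with 5% FBS and 2 mM glutamine, 5000–40,000 cells/well, preincubated 24 h. Five concentrations (10-fold dilutions; 100 to 0.001 µM) applied for 48 h at 37 °C. TCA fixation, SRB stain, absorbance at 515 nm. Time-zero plates included; GI50 where 100×(T−T0)/(C−T0)=50.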

OVCAR-4 = assay: Growth inhibition of human OVCAR4 cells after 48 hrs by sulforhodamine B assay; assay type: functional; conditions: OVCAR-4, 48 h
Method in brief: (§5)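 NCI-60 panel cells grown in RPMI 1640 with 5% FBS and 2 mM L-glutamine, seeded at 5000–40,000 cells/well and preincubated 24 h. Five 10-fold dilutions (0.001–100 µM) from DMSO stocks were added for 48 h at 37 °C. Adherent cells were fixed with cold TCA (10% final) for 60 min at 4 °C, stained with 0.4% SRB, and read at 515 nm. GI50 was set where 100×(T−T0)/(C−T0)=50.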

UACC-62 = assay: Growth inhibition of human UACC62 cells after 48 hrs by sulforhodamine B assay; assay type: functional; conditions: UACC-62, 48 h
Method in brief: (§6)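 NCI-60 five-dose screen. Cells were grown in RPMI 1640 with 5% FBS and 2 mM L-glutamine, plated at 5000–40,000 cells/well and incubated 24 h before dosing, with T0 plates TCA-fixed. DMSO stocks were diluted to doses of […] and exposed 48 h at 37 °C, 5% CO2. Cells were fixed with cold TCA (final 10%, 60 min, 4 °C), stained with 0.4% SRB in 1% acetic acid for 10 min, solubilized in 10 mM trizma base and read at 515 nm. GI50 is where 100×(T−T0)/(C−T0)=50.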

MDA-MB-435 = assay: Growth inhibition of human MDA-MB-435 cells after 48 hrs by sulforhodamine B assay; assay type: functional; conditions: MDA-MB-435, 48 h; method in brief: as §5
U-251 = assay: Growth inhibition of human U251 cells after 48 hrs by sulforhodamine B assay; assay type: functional; conditions: U-251, 48 h; method in brief: as §6
COLO 205 = assay: Growth inhibition of human COLO205 cells after 48 hrs by sulforhodamine B assay; assay type: functional; conditions: COLO 205, 48 h; method in brief: as §4
NCI-H226 = assay: Growth inhibition of human NCI-H226 cells after 48 hrs by sulforhodamine B assay; assay type: functional; conditions: NCI-H226, 48 h; method in brief: as §5
HOP-92 [2] = assay: Growth inhibition of human HOP92 cells after 48 hrs by sulforhodamine B assay; assay type: functional; conditions: HOP-92, 48 h; method in brief: as §4
[3] = Antiproliferative activity against mouse +SA cells by MTT assay; assay type: functional, cell-based; conditions: +SA cell
Method in brief: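 Mouse +SA mammary epithelial cells in serum-free DMEM/F12 with BSA, transferrin, insulin and EGF. Compounds from DMSO stock conjugated to BSA (overnight, 37 °C); 0–40 µM, final DMSO <0.1%. MTT 0.42 mg/mL for 4 h at 37 °C, isopropanol solubilization, OD 570 nm. Cell number from a standard curve; IC50 by non-linear regression.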

Row | SMILES | growth at 10 µM (UO-31) | growth at 10 µM (TK-10) | growth at 10 µM (CAKI-1) | growth at 10 µM (A498) | growth at 10 µM (OVCAR-8) | growth at 10 µM (SK-MEL-5) | growth at 10 µM (SNB-75) | growth at 10 µM (SF-539) | growth at 10 µM (HCT-116) | growth at 10 µM (NCI-H522) | growth at 10 µM (MOLT-4) | GI50 (BT-549) | GI50 (OVCAR-4) | GI50 (UACC-62) | GI50 (MDA-MB-435) | GI50 (U-251) | GI50 (COLO 205) | GI50 (NCI-H226) | GI50 (HOP-92 [2]) | IC50 [3] | also measured
1 | CC(C)=CCC/C(C)=C/CC/C(C)=C/CC[C@]1(C)CCc2c3c(c(C)c(C)c2O1)OCN(CCCCCO)C3 | 64.6% | 97.5% | 70% | 97.4% | 69% | 108% | 70% | 106% | 36.1% | 84.8% | -24.8% | 7.34 µM | 5680 nM | 5.87 µM | 5.8 µM | 5710 nM | 3390 nM | 6.19 µM | 5420 nM | 1700 nM | growth at 10 µM (HOP-92 [1]): 63.4%; growth at 10 µM (K562): -55.4%
2 | CC(C)=CCC/C(C)=C/CC/C(C)=C/CC[C@]1(C)CCc2c3c(cc(C)c2O1)OCN(CCc1ccc(O)cc1)C3 | 52.1% | 100% | 70.3% | 100% | -74.3% | 73.8% | 44.4% | 94.1% | -58.2% | -50.5% | -3.07% | 7.06 µM | 5360 nM | 6.01 µM | 4.54 µM | 4320 nM | 958 nM | 5.4 µM | 4000 nM | 910 nM | growth at 10 µM (HOP-92 [1]): 69.1%; growth at 10 µM (K562): 3.51%
3 | CC(C)=CCC/C(C)=C/CC/C(C)=C/CC[C@]1(C)CCc2c3c(cc(C)c2O1)OCN(C1CCN(Cc2ccccc2)CC1)C3 | 57.8% | 82.5% | 75.3% | 63.2% | -85.8% | 110% | 62.5% | 80.6% | -81.9% | -24.9% | – | 1.89 µM | 1540 nM | 1.48 µM | 1.2 µM | 1510 nM | 2000 nM | 2.21 µM | 269 nM | 800 nM | growth at 10 µM (HOP-92 [1]): 37.4%; growth at 10 µM (K562): -29.3%
4 | CC(C)=CCC/C(C)=C/CC/C(C)=C/CC[C@]1(C)CCc2c3c(cc(C)c2O1)OCN(CCCO)C3 | 59.4% | 75.9% | 60.4% | 106% | -77.7% | 57.5% | 33.9% | 74.4% | -85.4% | -72.9% | -20.3% | 2 µM | 1640 nM | 1.81 µM | 1.65 µM | 1720 nM | 1980 nM | 2.31 µM | 1460 nM | 1800 nM | growth at 10 µM (HOP-92 [1]): 63.1%; growth at 10 µM (K562): -33.4%
5 | CC(C)=CCC/C(C)=C/CC/C(C)=C/CC[C@]1(C)CCc2c3c(cc(C)c2O1)OCN(CCCCCCCCO)C3 | -91.5% | 51.2% | -79.7% | 117% | -51.9% | 19.1% | -61.4% | -94.4% | -100% | -81.6% | -58.6% | 5.69 µM | 585 nM | 4.79 µM | 1.16 µM | 544 nM | 886 nM | 5.17 µM | 1840 nM | 790 nM | –
6 | CC(C)=CCC/C(C)=C/CC/C(C)=C/CC[C@]1(C)CCc2c3c(cc(C)c2O1)OCN(CCCCCCO)C3 | -37.8% | 88.4% | -72.8% | 121% | -62.8% | 20.9% | -1.37% | 28.3% | -97.3% | -0.37% | -42.9% | 6.15 µM | 518 nM | 4.85 µM | 0.967 µM | 536 nM | 717 nM | 5.27 µM | 1050 nM | 1300 nM | –
7 | CC(C)=CCC/C(C)=C/CC/C(C)=C/CC[C@]1(C)CCc2c3c(c(C)c(C)c2O1)OCN(CCCCO)C3 | 50.7% | 101% | 70.1% | 116% | 87.3% | 91% | 74.2% | 69.6% | -72.3% | 86.7% | 35.8% | > 10 µM | 3110 nM | > 10 µM | 4.68 µM | 1550 nM | 2090 nM | > 10 µM | 2900 nM | 2200 nM | –
8 | CC(C)=CCC/C(C)=C/CC/C(C)=C/CC[C@]1(C)CCc2c3c(cc(C)c2O1)OCN(CCCCO)C3 | 54.9% | 88.4% | 34% | 103% | -13.3% | 37.1% | 41.5% | 27.4% | -96.7% | 48.5% | -35.3% | 20.2 µM | 16400 nM | 17.5 µM | 17 µM | 6640 nM | 3050 nM | 15.3 µM | 10100 nM | 1800 nM | –
